# Measured values from different studies.
# Protocols differ between the studies behind these lines.
# RPS6KA1: Ribosomal protein S6 kinase alpha-1 (RPS6KA1, Homo sapiens, UniProt Q15418)
# RPS6KA1 C-terminal kinase domain: Ribosomal protein S6 kinase alpha-1, C-terminal kinase domain (RPS6KA1, Homo sapiens, UniProt Q15418)
Structure (SMILES),target,assay,setting,endpoint,value
Cn1cc(-c2cccc(N3CCc4c(sc5c4CC(C)(C)C5)C3=O)c2CO)cc(Nc2ccncn2)c1=O,RPS6KA1,"enzyme activity, inhibitor",1 µM,inhibition,-1%
Nc1ncc(-c2nc(N3CCOCC3)nc(N3CCOCC3)n2)c(C(F)F)n1,RPS6KA1 C-terminal kinase domain,"binding, competition with immobilised ligand",10 µM,remaining binding,88%
Cc1nn(C)cc1-c1nc2c(N3CCN(Cc4ccc(Cl)cc4)CC3)c(Cl)cnc2[nH]1,"Ribosomal protein S6 kinase alpha-1, N-terminal kinase domain (RPS6KA1, Homo sapiens, UniProt Q15418)","binding, competition with immobilised ligand",1 µM,remaining binding,100%
N#CC1(c2ccccn2)CCN(Cc2cc(C(=O)O)c(=O)n3ccccc23)CC1,RPS6KA1 C-terminal kinase domain,"cell-free assay, competition with immobilised ligand",1 µM,remaining binding,100%
C#Cc1n[nH]c2c(-c3cn([C@@H](C)c4ccccn4)c(=O)[nH]c3=O)cc(F)cc12,RPS6KA1,"enzyme activity, inhibitor",0.1 µM,inhibition,7.4%
Cn1cncc1[C@@](O)(COc1ccc(C#N)cc1-c1ccc(OC(F)(F)F)cc1)c1ccc(C#N)cc1,RPS6KA1 C-terminal kinase domain,"cell-free assay, competition with immobilised ligand",1 µM,remaining binding,100%
O=c1[nH]c2ccccc2n1C1CCN(Cc2ccc(-c3[nH]c4cc5ncnc5cc4nc3-c3ccccc3)cc2)CC1,RPS6KA1,cell-free assay,0.5 µM,remaining signal,101%
Cn1cc(-c2cc(F)cc(N3CCn4c(cc5c4CCCC5)C3=O)c2CO)cc(Nc2ccc(N3CCN(C4COC4)CC3)cn2)c1=O,RPS6KA1,"enzyme activity, inhibitor",0.1 µM,inhibition,0%
CC(C)(C)c1cc(C=C(C#N)C#N)cc(Br)c1O,RPS6KA1,"enzyme activity, inhibitor",0.5 µM,remaining activity,104%
C#Cc1n[nH]c2c(-c3cn([C@@H](C)c4ccccc4)c(=O)[nH]c3=O)cc(F)cc12,RPS6KA1,"enzyme activity, inhibitor",0.1 µM,inhibition,6.2%
